# Scp1 inh – Scp-1 (human) phosphatase inhibition; Q9GZU7; Recombinant Scp1, phosphopeptide, malachite green phosphate absorbance; inhibition, % at 20 µM; hit rate 0.88% among 340,000; AID 493091;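 active = inhibition above about 50% at 20 µM, limit read from the data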;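 also: plate controls were DMSO wells with enzyme for no effect and wells lacking enzyme for full effect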
# Target sequence (Q9GZU7 76-261 limits assumed): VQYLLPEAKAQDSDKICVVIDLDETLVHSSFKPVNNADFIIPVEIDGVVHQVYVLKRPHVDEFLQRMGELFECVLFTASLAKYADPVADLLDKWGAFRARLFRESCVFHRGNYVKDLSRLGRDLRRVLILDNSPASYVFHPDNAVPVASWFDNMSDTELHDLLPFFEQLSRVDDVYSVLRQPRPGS
#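 Times: enzyme reaction 45 min at room temperature, colour 5 min, stabilisation 30 min. Material: SCP-1 catalytic fragment, aa 76-261. Medium: Acidic Tris acetate buffer with magnesium and detergent. Signal: colorimetric free-phosphate detection, absorbance 630 nm. Read-out basis: % inhibition of SCP-1 phosphate liberation. Reagent: Phosphorylated 17-residue peptide substrate.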
# SUMO1-SIM PPI – alters human SUMO1 binding to SIM partners; P63165; SUMO1 binding to a labelled peptide, TR-FRET, 1 h; inhibition, % at 20 µM; hit rate 0.33% among 360,000; AID 602429; in the data active = inhibition above about 37%
# Target sequence (P63165 whole entry, looked up): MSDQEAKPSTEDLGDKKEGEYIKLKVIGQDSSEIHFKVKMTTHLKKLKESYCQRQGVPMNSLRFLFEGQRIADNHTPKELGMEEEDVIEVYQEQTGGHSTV
# LMPTP inh – blocks human LMPTP phosphatase; AID 651560; hit rate 0.22% among 360,000; inhibition, % at 20 µM; recombinant LMPTP-A, OMFP fluorogenic substrate, fluorescence intensity; P24666;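 active = compounds that cut the enzyme signal by at least half of the control window in the single-dose screen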;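 also: plate controls were DMSO wells with enzyme plus substrate for no effect and substrate without enzyme for full effect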
# Target sequence (P24666 whole entry, looked up): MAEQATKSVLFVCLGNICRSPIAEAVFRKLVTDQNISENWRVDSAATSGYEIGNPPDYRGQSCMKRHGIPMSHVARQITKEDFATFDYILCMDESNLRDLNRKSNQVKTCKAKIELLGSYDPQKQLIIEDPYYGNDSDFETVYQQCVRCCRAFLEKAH
#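 Test system: LMPTP-A phosphatase enzyme; input: 0.625 nM LMPTP-A final; reagent: OMFP substrate, 400 µM final; compound dosing: 20 µM single dose, 3% DMSO; incubation: 50 min dark incubation at room temperature; measured by: endpoint fluorescence intensity from OMFP dephosphorylation; measure: % inhibition relative to no-enzyme and uninhibited control wells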
# DNMT1 inh – blocks human DNA methyltransferase DNMT1; DNMT1 molecular beacon, Hinp1I cleavage, fluorescence; inhibition (reported as % activation of signal), % at 10 µM; hit rate 0.83% among 360,000; in the data active = inhibition above about 50%
# STEP inh – STEP (human) phosphatase inhibition | P54829 | recombinant STEP, OMFP fluorogenic substrate, fluorescence | inhibition, % at 20 µM | hit rate 0.25% among 360,000;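 active = inhibition at 20 µM, scaled per plate between control wells, above about 37%, limit read from the data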;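 also: 0% = DMSO with enzyme and substrate and 100% = substrate only without enzyme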
#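 System: STEP (striatal-enriched tyrosine phosphatase) enzyme, cell-free; medium: Bis-Tris pH 6.0 buffer with DTT, detergent; dosing: 20 µM, 1% DMSO; times: reaction 20 min, ambient temperature; detection: fluorescence, 480/540 nm; read-out basis: normalized % inhibition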
# NadD block – blocks S. aureus nicotinate mononucleotide adenylyltransferase | inhibition, % at 20 µM | hit rate 0.78% among 360,000 | purified NadD enzyme, colorimetric absorbance read-out; in the data active = inhibition above about 26%
# Scp1 confirm – Scp-1 (human) inhibition, single-dose confirmed; shares compounds with Scp1 inh; recombinant SCP-1 catalytic domain, phosphate release, malachite green absorbance; inhibition, % at 20 µM; hit rate 61% among 2,500; AID 540281;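 also: plate controls were DMSO with enzyme for no effect and buffer wells lacking enzyme for full effect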
# Scp-1 MG ctr – colorimetric interference in Scp-1 counter-screen | shares compounds with Scp1 inh | Colorimetric interference counterscreen, malachite green absorbance 630 nm | apparent inhibition (interference), % at 20 µM | 2,500 tested, under 10 active;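 also: compounds added after enzyme reaction finished so only phosphate colour detection is probed; plate controls were DMSO wells with completed Scp-1 reaction for no effect and substrate wells lacking enzyme for full effect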
# Scp1 DSF – binds human Scp-1, shifting its melting temperature; AID 540329; shares compounds with Scp1 inh; Recombinant SCP1, Sypro Orange thermal shift Tm; hit rate 25% among 1,500; thermal shift relative to vanadate control, % at 40 µM;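 active = substances whose mean melting-temperature shift, as a percentage of the reference inhibitor's shift, reaches about 5.3%, limit read from the data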;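 also: 0% = Tm of DMSO wells and 100% = Tm with sodium orthovanadate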
# The depositor's hits bear a star; . = no result given. Compounds with a hit are over-represented: about 2.3% of the library has one in this group of screens.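 The calls were made as follows, unless noted: active = inhibition of at least 30% at 20 µM; inactive = the rest.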
SMILES,Scp1 inh,SUMO1-SIM PPI,LMPTP inh,DNMT1 inh,STEP inh,NadD block,Scp1 confirm,Scp-1 MG ctr,others
COc1cc2c(cc1OC)/C(=C/C(=O)OCc1ccccc1)OC2,.,0,-1,.,.,.,.,.,
CC1(C(=O)NS(=O)(=O)c2ccc(C#N)cc2)CCN1C(=O)Cc1ccc(-c2ccccc2)cc1 (centres undefined),.,2,-2,0,1,-6,.,.,
O=C(Nc1cccc(-c2csc(Nc3ccc(Cl)cc3)n2)c1)c1cccc(C(F)(F)F)c1,0,0,7,-31,-1,10,.,.,
CC(NC(=O)C12CC3CC(CC(C3)C1)C2)C(=O)N/N=C/C1=C(N2CCOCC2)C(=C\c2cccc([N+](=O)[O-])c2)/CC1 (centres undefined),-2,-4,2,-4,1,3,.,.,
COc1ccc(/C=N/NC(=O)c2ccc[nH]2)cc1,-7,-12,0,1,-2,-8,.,.,
Cc1ccccc1CNC(=O)C1CCC(=O)N(Cc2cccc(F)c2)C1 (centres undefined),1,4,-1,2,1,-5,-13,-13,
Cc1cc(C(O)c2ncc(-c3ccccc3F)[nH]2)ccc1F (centres undefined),.,-3,0,-1,0,0,.,.,
Cc1cccn2c(=O)c3cc(C(=O)NC4CCCC4)n(C)c3nc12,68*,-19,1,-3,-1,0,-12,-11,
COCCN1C(=O)c2oc3ccccc3c(=O)c2C1c1ccc(OC)c(OC)c1 (centres undefined),60*,-5,-1,5,-2,4,44*,-5,Scp1 DSF=-8
CN(C(=S)NC(=O)c1ccc(F)cc1)C1CCCCC1,10,9,0,2,3,-4,.,.,
Cc1noc(C)c1CCC(=O)NC1CCCN(Cc2ccc(Cl)cc2)C1 (centres undefined),5,0,-1,4,0,-5,.,.,
Cn1c(=O)c(=O)n(C)c2cc(S(=O)(=O)N3CCCC3C(=O)Nc3ccccc3F)ccc21 (centres undefined),0,-1,0,0,0,-1,-7,-7,
O=S(Cc1ccc(Br)cc1)Cc1nnc(SCc2ccc(Br)cc2)n1-c1ccccc1 (centres undefined),7,-2,3,-2,0,3,.,.,
CC(=O)N1CCN(C(=O)c2cccc(S(=O)(=O)Nc3c(C)n(C)n(-c4ccccc4)c3=O)c2)CC1,4,4,-2,3,-2,-9,.,.,
O=C(O)/C=C/C(=O)Nc1ccc(NC(=O)c2ccccc2)c(Cl)c1,73*,6,2,1,3,2,1,-8,
COc1ccccc1Nc1nc(-c2sc(NC(=O)c3ccco3)nc2C)cs1,-2,-1,1,-28,2,10,.,.,
COC(=O)c1ccc(Cn2c(O)c(N=NC(N)=S)c3ccccc32)o1,60*,-26,3,40,2,11,-12,-20,
O=C(NNC(=O)c1ccc(-c2ccccc2)cc1)c1ccccc1,74*,2,31,49,24,-2,54*,-19,Scp1 DSF=5.7*
CCC1(c2ccccc2)NC(=O)N(CC(=O)N(C)CC(=O)Nc2cccc(OC)c2)C1=O (centres undefined),-4,6,-2,-2,-2,4,.,.,
N#CC(C(=O)c1ccccc1)=C1SCCS1,-5,-18,-1,1,0,-3,.,.,
CCN(CC(=O)Nc1cccc(OC)c1)C(=O)c1cnc(Cl)c(Cl)c1,4,5,1,2,-2,0,.,.,
CCC1=NN2C(=N)/C(=C\c3ccc(OCCOc4ccc(NC(C)=O)cc4)cc3)C(=O)N=C2S1,-5,-6,1,-4,2,13,.,.,
